In the library only some 5.6% were active in any assay of this set; here they are far more common.
GRIN3A LBD mod – binders of NR3A ligand-binding domain, primary screen, biophysical, differential scanning fluorimetry, uHTS; NR3A LBD differential scanning fluorimetry, Tm shift; 0% = protein alone, 100% = glycine-bound protein; actives 2.5% (n = 340,000); Tm shift relative to glycine control, % at 25 µM; Glutamate receptor ionotropic, NMDA 3A (GRIN3A) ligand-binding domain; AID 1259313, 2017;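 active = melting temperature shift of at least 10% of the positive control shift, at one fixed dose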
CHOP inh – inhibitors of CHOP promoter induction, primary screen, cell-based, unfolded protein response, luciferase reporter; CHO-K1 CHOP-promoter luciferase, tunicamycin-induced, 15-18 h; inhibition, % at 10 µM; actives 3.8% (n = 220,000); AID 2732, 2010;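 active = compounds that reduced the stress-induced luciferase reporter signal by more than about 70% of percent inhibition, limit read from the data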;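 note: 0% = tunicamycin plus vehicle and 100% = wells without tunicamycin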
aDG glyco act – activators of alpha-DG glycosylation, primary screen, uHTS, Pro5-aDG cells, AlphaScreen; actives 0.22% (n = 360,000); alpha-DG glycosylation AlphaScreen (IIH6); 0% Pro5, 100% B10-LARGE cell signal; activation, % at 10 µM; AID 624168, 2012;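 active = activation of at least 8% versus controls, or a plate z-score of at least 8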;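 note: Pro5 are CHO cells carrying HIG-tagged alpha-DG that lacks glycosylation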
MPTP inh – mitochondrial permeability transition pore inhibitors, primary screen, biochemical, isolated mouse mitochondria, absorbance | inhibition, % at 10 µM | AID 602449, 2012 | actives 1.4% (n = 360,000) | Ca2+ swelling absorbance, 30 min;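 active = inhibition of 50% or more, scaled per plate between neutral and stimulator controls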;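 note: 0% = DMSO wells given calcium and 100% = 1 mM EGTA wells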
CHOP UPR activ – activators of apoptotic CHOP UPR arm, primary screen, cell-based, CHO-CHOP luciferase reporter, luminescence, uHTS | UPR activation; percent of tunicamycin response over DMSO baseline | activation, % at 10 µM | actives 0.34% (n = 330,000);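 active = at 10 µM dose, activation of 40% or more, normalized to positive control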;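 note: 100% = tunicamycin at 10 µg/mL and 0% = DMSO alone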
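Test system: CHO-CHOP cells, stable luciferase reporter of PERK-eIF2a-CHOP signalling | Quantity: 500 CHO-CHOP cells per well | Buffer or medium: F12 plus 10% serum | Compound dosing: 10 µM single point, 0.5% DMSO | Schedule: 6 h compound treatment, 37 °C | Signal: Luciferase luminescence | Control set: Tunicamycin high control, DMSO low control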
XBP1 UPR activ – activators of adaptive XBP1 UPR arm, primary screen, cell-based, CHO-XBP1 luciferase reporter, luminescence, uHTS; IRE1-XBP1 UPR activation; percent of tunicamycin response, DMSO as zero; activation, % at 20 µM; actives 0.33% (n = 330,000); AID 463104, 2010;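 active = versus positive control, 20 µM dose yields 30% or more activation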;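 note: 100% = tunicamycin at 10 µg/mL and 0% = DMSO only wells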
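Material: CHO cell line with stable XBP1 luciferase reporter; buffer or medium: F12 medium containing 10% fetal bovine serum; compound: single point, 20 µM final compound, 1% DMSO; incubation: 6 h treatment, 37 °C; measured by: glow luminescence from Steady-Glo reagent; evaluation: activation, % of tunicamycin; control set: tunicamycin high, DMSO low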
Rh123 counter – fluorescence retest of MPTP screen hits in isolated mitochondria, single concentration; actives 78% (n = 5,000); membrane potential, Rhodamine 123 fluorescence; shares compounds with MPTP inh; inhibition, % at 10 µM; in the data active = inhibition above about 22%;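 note: 0% = DMSO vehicle and 100% = positive control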
MPTP abs DR – mitochondrial permeability transition pore inhibitors, dose response, biochemical, absorbance, uHTS hits; actives 58% (n = 780); IC50, µM; shares compounds with MPTP inh; AID 651561, 2012; isolated mitochondria swelling; in the data active = IC50 below about 20 µM
MPTP cs DR – fluorescent counter-screen in isolated mitochondria, dose response, counter-screen for MPTP inhibitor project, biochemical, fluorescence, uHTS hits. isolated mitochondria counterscreen, fluorescence read-out. IC50, µM. actives 49% (n = 780). shares compounds with MPTP inh; in the data active = IC50 below about 80 µM
Active calls of the source: *; i = inactive; · = no result given; ! = not active in a repeat.

SMILES	GRIN3A LBD mod	CHOP inh	aDG glyco act	MPTP inh	CHOP UPR activ	XBP1 UPR activ	Rh123 counter	others
Cc1ccccc1Cn1c(C(=O)OC(C)C)cc2c1ccn2C	-1	51	0	2	3	0	·
O=C(Nc1ccc(Cl)cc1)N1CCN(c2ccccc2)CC1	-1	25	0	66*	1	-1	75*
CSc1ccccc1NC(=O)Nc1cccc(F)c1	5	13	1	45	2	5	·
CCOC(=O)Cn1c(=N)n(CCOc2cccc(C)c2)c2ccccc21	0	-3	0	88*	0	-1	0	MPTP abs DR=5.3*;MPTP cs DR=57*
N/C(=N\OC(=O)Nc1cccc(C(F)(F)F)c1)c1ccno1	-1	8	0	72*	0	0	94*
CCN(CC)S(=O)(=O)c1ccc(N2CCN(c3ccccc3OC)CC2)c(N)c1	0	·	2	108*	5	-7	98*
COc1cc(NC(=O)c2cc3ccccc3o2)ccc1NC(=O)c1ccco1	-1	·	0	0	2	-1	·
CCCOC(=O)c1ccc(OCC(O)Cn2c(C)nc3ccccc32)cc1 (stereo unspecified)	0	65	2	53*	10	0	103*
Cc1ccc(CNc2ccc([N+](=O)[O-])cc2C(N)=O)cc1	-1	·	0	-2	2	2	·
COc1cccc(CN(C)S(=O)(=O)c2ccccc2Br)c1	0	·	0	0	1	4	·
COC(=O)Cc1ccc(NC(=S)NCc2ccccc2Cl)cc1	-11	25	0	4	4	-2	·
COc1ccc(-n2cc(-c3ccccc3)[nH]c2=S)cc1	-1	-17	0	0	5	2	·
CC(=O)c1cccc(NC(=O)c2ccc(NC(=O)CCS(=O)(=O)c3cccs3)cc2)c1	7	·	0	0	-2	-4	·
Cc1ccc(NC(=O)C(C)OC(=O)COc2cccc(C(F)(F)F)c2)cc1 (stereo unspecified)	-15	·	0	-1	-1	1	·
CCCCOc1nc2ccccc2nc1C(C#N)S(=O)(=O)c1ccccc1 (stereo unspecified)	7	20	0	51*	-1	-5	78*
Cc1cccc(C)c1-n1cccc1/C=C1/C(=N)N2C(=NC1=O)SN=C2S(C)(=O)=O	-4	39	0	67*	-1	-2	75*
CCC(C)c1ccccc1NC(=O)COC(=O)C1=COCCO1 (stereo unspecified)	0	5	0	2	-1	1	·
Cc1cc(N2CCCC2=O)cc(C)c1S(=O)(=O)NCCOc1ccc(C(C)(C)C)cc1	-11	78*	11*	105*	7	0	99*
Cc1ccc2cc(/C=N/NC(=O)c3ccccc3O)c(Cl)nc2c1	19*	9	0	61*	-1	1	82*
Cc1ccc(SCc2nc3ccccc3n2CC(=O)Nc2ccc(Cl)cc2)cc1	-1	45	1	87*	-1	2	87*
CCCCOc1ccc(-c2nc(-c3cccnc3)no2)cc1	2	-2	1	64*	4	-2	1	MPTP abs DR=14*;MPTP cs DR=14*
COc1cccc(C=C2Cc3ccccc3C2=O)c1	·	·	4	0	·	·	·
O=C(c1ccc2c(=O)n(Cc3ccc(Cl)cc3)c(=S)[nH]c2c1)N1CCCC1	-6	·	0	-2	2	3	·
Cc1ccc(-c2csc3ncnc(NS(=O)(=O)c4ccc(Cl)cc4)c23)cc1	16*	-68	0	85*	1	-1	63*
COc1cccc(CN2CC(C(=O)N(C)Cc3ccnc4ccccc34)CCC2=O)c1 (stereo unspecified)	2	·	0	0	1	-4	·
SMILES	GRIN3A LBD mod	CHOP inh	aDG glyco act	MPTP inh	CHOP UPR activ	XBP1 UPR activ	Rh123 counter	others
O=C1NN(c2cccc(Br)c2)C(=O)/C1=C/c1ccc(-c2cc([N+](=O)[O-])ccc2O)o1	13*	104*	0	79*	0	-2	-2
C=CCc1c(C)[nH]c2c(OC)cccc2c1=S	-1	-9	0	-1	-1	0	·
CC1CCCCN1CCCNc1ccc(C(CC(N)=O)NC(=O)Cc2cccc3ccccc23)cc1[N+](=O)[O-] (stereo unspecified)	-1	·	0	0	-1	-1	·
COc1cccc(OCC(O)CN2CCC(CN3C(=O)c4cccc5cccc(c45)C3=O)CC2)c1 (stereo unspecified)	-2	45	2	72*	-1	-3	50*
CCOc1ccc(C(=O)Nc2ccc(N3CCN(C)CC3)cc2)cc1Br	0	-37	4	60*	1	4	-15	MPTP abs DR=18*;MPTP cs DR=>80
Cc1oc(-c2ccc(Cl)cc2)nc1CS(=O)CC(=O)NC1CCCC1 (stereo unspecified)	-1	·	0	-2	0	-3	·
COc1cccc(NC(=O)c2ccc(NS(=O)(=O)c3cccs3)cc2)c1	-3	·	0	-3	-1	-4	·
COCC(C)n1c(-c2ccc3c(c2)NC(=O)CO3)csc1=Nc1ccc(OC(F)F)cc1 (stereo unspecified)	-11	89*	0	70*!	1	-1	54*
Cc1nc2ccc(NC(=O)c3cc(Cl)ccn3)cc2s1	0	·	0	-1	0	-6	·
COC(=O)c1cc(NC(=O)Nc2cccc(Cl)c2)ccc1Cl	38*	95*	2	90*	9	5	73*
Cc1c(C=O)c2ccccn2c1C(=O)c1ccc(F)cc1	0	·	0	0	-1	-2	·
Cc1cc2nc(C)n(CCCNC(=O)Nc3cccc4ccccc34)c2cc1C	-3	75*	5	88*	4	-1	91*
CC(=O)Oc1c(I)cc(I)cc1C(=O)Nc1ccc(Cl)cc1	16*	·	0	70*	-1	-5	69*
Cc1ccccc1-n1nc(C(=O)c2cccs2)cc(-c2nc3ccccc3[nH]2)c1=N	1	-66	0	91*	1	2	98*

High-throughput results: PubChem, several laboratories
